Measurements from ChEMBL document CHEMBL1132195, “cycloSal-Pronucleotides of 2',3'-dideoxyadenosine and 2', 3'-dideoxy-2',3'-didehydroadenosine: synthesis and antiviral evaluation of a highly efficient nucleotide delivery system” (J Med Chem, 1999).

Columns and labels:
[1] = Partition coefficient (logP); assay type: physicochemical; conditions: octanol/water
How it was run: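 Compound dissolved in 1-octanol, shaken with an equal volume of water for 10 min and phases separated by centrifugation. Each phase analysed by RP-HPLC with UV detection at 260 nm. P calculated from the peak areas of the aqueous and organic phases.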

[2] = Selectivity by CC50 of CEM cells/EC50 of CEM cells against HIV-1; assay type: functional, CCRF-CEM
C3H/3T3 [3] = assay: (§1) Effect of compound against Moloney murine sarcoma virus (MSV)-induced transformation of C3H/3T3 embryo murine fibroblasts; assay type: functional, cell-based, Mus musculus
How it was run: (§2)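 C3H/3T3 mouse embryo fibroblasts seeded at 20 000 cells/mL, incubated 24 h, infected with 80 focus-forming units of MSV for 120 min, then given fresh medium with compound dilutions. Transformation scored microscopically after 6 days; EC50 is the concentration giving 50% inhibition of transformation. MCC is the lowest concentration causing microscopically visible morphological alteration of the fibroblast cultures.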

C3H/3T3 [4] = assay: Minimal cytotoxic concentration in C3H/3T3 cells.; assay type: functional; conditions: Mus musculus; how it was run: as §2
CCRF-CEM = assay: In vitro cytotoxic concentration in CEM cells.; assay type: functional, Homo sapiens
[5] = test system: Human immunodeficiency virus 1; assay: In vitro inhibition of HIV-1 replication in human T-lymphocytic cells (CEM).; assay type: functional, organism-based
How it was run: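 CEM cells at 4×10^5 cells/mL infected with HIV-1 or HIV-2 (strain ROD, stocks grown in MT-4 cells) at ~100 CCID50 per mL. Infected cells mixed 1:1 with compound dilutions.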

[6] = test system: Human immunodeficiency virus 2; assay: In vitro inhibition of HIV-2 replication in human T-lymphocytic cells (CEM).; assay type: functional, organism-based
How it was run: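 CEM cells at 4×10^5 cells/mL infected with HIV-1 or HIV-2 (strain ROD, stocks grown in MT-4 cells) at ~100 CCID50 per mL. Infected cells mixed 1:1 with compound dilutions. Giant cell formation recorded microscopically after 4-5 days; EC50 is the 50% effective concentration.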

[7] = Selectivity index by CC50 of CEM cells/EC50 of CEM cells against HIV-1; assay type: functional, CCRF-CEM
C3H/3T3 [8] = assay: Minimal cytotoxic concentration required to cause morphological alteration of C3H/3T3 fibroblast culture cells; assay type: functional; conditions: Mus musculus; how it was run: as §2
[9] = Hydrolysis half life in phosphate buffer at the specified pH of 7.3; assay type: ADME; conditions: pH 7.3
How it was run: (§3)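 Compound diluted from DMSO stock to 0.71 mM final in 24.8 mM buffer at 37 °C, with AZT as internal standard. Buffers: phosphate (Sörensen) pH 7.3; glycine/HCl pH 3.0 or 1.5. Aliquots stopped by freezing and analysed by RP-HPLC at 260 nm. Rate constant taken from the log degradation slope, half-life calculated from it; mean of duplicates.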

[10] = Hydrolysis half life in glycine/HCl buffer at the specified pH of 3.0; assay type: ADME; conditions: pH 3; how it was run: as §3
[11] = Hydrolysis half life in glycine/HCl buffer at the specified pH of 1.5; assay type: ADME; conditions: pH 1.5; how it was run: as §3
C3H/3T3 [12] = assay: as §1; assay type: functional, cell-based; conditions: Mus musculus; how it was run: as §2

| SMILES | logP ([1]; read-out: logP) | SI [2] | EC50 (C3H/3T3 [3]; Mus musculus, C3H/3T3) | MCC (C3H/3T3 [4]) | CC50 (CCRF-CEM; Homo sapiens, CCRF-CEM) | EC50 ([5]; Human immunodeficiency virus 1) | EC50 ([6]; Human immunodeficiency virus 2) | SI [7] | MCC (C3H/3T3 [8]) | half-life [9] | half-life [10] | half-life [11] | EC50 (C3H/3T3 [12]) | logP [1] | EC50 (C3H/3T3 [3]; c3h/3t3) | CC50 (CCRF-CEM) | EC50 [5] | EC50 [6] |
| --- | --- | --- | --- | --- | --- | --- | --- | --- | --- | --- | --- | --- | --- | --- | --- | --- | --- | --- |
| Nc1ncnc2c1ncn2[C@H]1CC[C@@H](CO)O1 | -0.28 | >57 | 40000 nM | > 50 µM | > 250000 nM | 4300 nM | 4500 nM | – | – | – | – | – | – | – | – | – | – | – |
| Cc1cccc2c1OP(=O)(OCC1CCC(n3cnc4c(O)ncnc43)O1)OC2 (centres undefined) | 0.14 | – | > 50000 nM | – | 58000 nM | 1100 nM | 700 nM | 53 | > 50 µM | 44.5 h | 180 min | 12 min | – | – | – | – | – | – |
| Nc1ncnc2c1ncn2[C@H]1C=C[C@@H](COP2(=O)OCc3ccccc3O2)O1 (some centres undefined) | 0.36 | – | 300 nM | – | 86000 nM | 65 nM | 350 nM | 1329 | > 50 µM | 10.3 h | 8.4 min | 0.6 min | – | – | – | – | – | – |
| COc1ccc2c(c1)COP(=O)(OCC1CCC(n3cnc4c(N)ncnc43)O1)O2 (centres undefined) | 0.64 | – | – | – | 87000 nM | 47 nM | 160 nM | 1851 | > 50 µM | 23.4 h | 732 min | 48 min | 3900 nM | – | – | – | – | – |
| Nc1ncnc2c1ncn2[C@H]1C=C[C@@H](CO)O1 | -0.49 | – | 35000 nM | – | 96000 nM | 30000 nM | 50000 nM | 3 | > 50 µM | – | 0.6 min | < 0.6 min | – | – | – | – | – | – |
| OCC1CCC(n2cnc3ncnc(O)c32)O1 (centres undefined) | -1.25 | – | > 50000 nM | – | 156000 nM | 3500 nM | 4000 nM | 44 | > 50 µM | – | 12 min | 1.8 min | – | – | – | – | – | – |
| Cc1cccc2c1OP(=O)(OCC1CCC(n3cnc4c(N)ncnc43)O1)OC2 (centres undefined) | 0.88 | – | – | – | 28000 nM | 47 nM | 30 nM | 585 | > 50 µM | 44.3 h | 834 min | 31.8 min | 1180 nM | – | – | – | – | – |
| Cc1cccc2c1OP(=O)(OC[C@@H]1C=C[C@H](n3cnc4c(N)ncnc43)O1)OC2 (some centres undefined) | 0.63 | – | 1240 nM | – | 49000 nM | 65 nM | 190 nM | 746 | > 50 µM | 32.3 h | 9 min | 0.588 min | – | – | – | – | – | – |
| Cc1cc(C)c2c(c1)COP(=O)(OC[C@@H]1C=C[C@H](n3cnc4c(N)ncnc43)O1)O2 (some centres undefined) | 0.95 | – | 1140 nM | – | 25000 nM | 50 nM | 55 nM | 494 | > 50 µM | 44.7 h | 8.4 min | 0.6 min | – | – | – | – | – | – |
| Nc1ncnc2c1ncn2C1CCC(COP2(=O)OCc3ccccc3O2)O1 (centres undefined) | – | – | – | – | 93000 nM | 30 nM | 130 nM | 3096 | > 50 µM | 17 h | 774 min | 36 min | 2860 nM | 0.59 | – | – | – | – |
| OC[C@@H]1C=C[C@H](n2cnc3ncnc(O)c32)O1 | -0.89 | – | > 50000 nM | – | 87000 nM | 4300 nM | > 50000 nM | 20 | > 50 µM | – | < 0.6 min | < 0.6 min | – | – | – | – | – | – |
| Cc1cc(C)c2c(c1)COP(=O)(OCC1CCC(n3cnc4c(N)ncnc43)O1)O2 (centres undefined) | 1.35 | – | 1140 nM | – | 10000 nM | 25 nM | 25 nM | 383 | > 50 µM | 58.2 h | 618 min | 43.8 min | – | – | – | – | – | – |
| COc1ccc2c(c1)COP(=O)(OC[C@@H]1C=C[C@H](n3cnc4c(N)ncnc43)O1)O2 (stereo in doubt; 10b (f)) | – | – | – | – | – | – | – | 932 | – | – | – | – | – | 0.48 | 2830 nM | 40000 nM | 43 nM | 50 nM |
| COc1ccc2c(c1)COP(=O)(OC[C@@H]1C=C[C@H](n3cnc4c(N)ncnc43)O1)O2 (stereo in doubt; 10b (s)) | 0.41 | – | – | – | 62000 nM | – | – | 125 | > 50 µM | – | – | – | – | – | 12800 nM | – | 500 nM | 330 nM |
| COc1ccc2c(c1)COP(=O)(OC[C@@H]1C=C[C@H](n3cnc4c(N)ncnc43)O1)O2 (stereo in doubt; 10b) | – | – | – | – | – | – | – | 962 | – | 14.5 h | 8.4 min | 0.66 min | – | – | 1210 nM | 77000 nM | 80 nM | 65 nM |
| Cc1cn([C@H]2C=C[C@@H](CO)O2)c(=O)[nH]c1=O [STAVUDINE] | – | 311 | 15000 nM | – | 56000 nM | 180 nM | 260 nM | – | – | – | – | – | – | – | – | – | – | – |
| Cc1cn([C@H]2C[C@H](N=[N+]=[N-])[C@@H](CO)O2)c(=O)[nH]c1=O [ZIDOVUDINE] | 0.025 | – | > 100000 nM | – | > 100000 nM | – | 6 nM | – | – | – | – | – | – | – | – | – | – | – |
